TRPC4 block – inhibitors of mouse TRPC4 channel; Q9QUQ5; HEK293 TRPC4beta/mu-opioid, DAMGO-evoked Fluo4 calcium flux; stronger effect = lower value; B-score at 10 µM; actives 0.39% (n = 300,000); AID 2247;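 active = B-score over 3 SD under the library average, no early fluorescence shift, positive overall ratio signal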
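Test system – stable TRPC4beta/mu-opioid receptor HEK293 cells · Probe or stimulus – DAMGO, a submaximal dose followed by a maximal one · Dosing – one concentration per compound · Signal – Fluo4 calcium fluorescence by kinetic imaging, 5 s 1 Hz baseline · Evaluation – per-well B score of integrated baseline-normalized Fluo4 ratio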
TRPC4 potent – TRPC4 (mouse) allosteric potentiation; HEK293 TRPC4beta/mu-opioid, DAMGO EC20, Fluo-4 Ca2+ flux; stronger effect = higher value; actives 0.42% (n = 310,000); B-score at 10 µM;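 active = B-score of calcium response area above 5 SD of library B-scores, with initial fluorescence ratio within 5 SD of library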
TRPC4 agonist – activators of mouse TRPC4 channel; Q9QUQ5; HEK293 TRPC4beta/mu-opioid, Fluo4 calcium fluorescence; stronger effect = higher value; B-score at 10 µM; actives 0.49% (n = 310,000);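 active = B-score above 5 SD of library B-scores, and initial fluorescence ratio not above library mean plus 5 SD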;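 note: positive B-score marks a calcium rise read as TRPC4 activation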
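Material: HEK293 stable line with TRPC4beta plus mu-opioid receptor; technique: Fluo4 calcium-sensitive dye fluorescence, kinetic, 1 Hz baseline; timing: Fluo4 dye loading 45 min at room temperature, 110 s recording; controls: assay buffer as low control, maximal DAMGO as high control; read-out: integrated baseline-normalised fluorescence ratio, converted to per-well B score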
TRPC6 inhibitor – blocks the mouse TRPC6 cation channel; Q61143; HEK293-TRPC6, membrane potential dye, ACh-evoked depolarization; stronger effect = lower value; B-score at 10 µM; actives 1.1% (n = 310,000); AID 2553;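 active = B-score under library mean minus 3 SD, initial fluorescence not abnormally high, positive integrated signal ratio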;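 note: B-score derived from integrated fluorescence ratio over the kinetic read; more negative B-score means stronger inhibition of depolarization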
Target sequence (Q61143 whole entry, looked up): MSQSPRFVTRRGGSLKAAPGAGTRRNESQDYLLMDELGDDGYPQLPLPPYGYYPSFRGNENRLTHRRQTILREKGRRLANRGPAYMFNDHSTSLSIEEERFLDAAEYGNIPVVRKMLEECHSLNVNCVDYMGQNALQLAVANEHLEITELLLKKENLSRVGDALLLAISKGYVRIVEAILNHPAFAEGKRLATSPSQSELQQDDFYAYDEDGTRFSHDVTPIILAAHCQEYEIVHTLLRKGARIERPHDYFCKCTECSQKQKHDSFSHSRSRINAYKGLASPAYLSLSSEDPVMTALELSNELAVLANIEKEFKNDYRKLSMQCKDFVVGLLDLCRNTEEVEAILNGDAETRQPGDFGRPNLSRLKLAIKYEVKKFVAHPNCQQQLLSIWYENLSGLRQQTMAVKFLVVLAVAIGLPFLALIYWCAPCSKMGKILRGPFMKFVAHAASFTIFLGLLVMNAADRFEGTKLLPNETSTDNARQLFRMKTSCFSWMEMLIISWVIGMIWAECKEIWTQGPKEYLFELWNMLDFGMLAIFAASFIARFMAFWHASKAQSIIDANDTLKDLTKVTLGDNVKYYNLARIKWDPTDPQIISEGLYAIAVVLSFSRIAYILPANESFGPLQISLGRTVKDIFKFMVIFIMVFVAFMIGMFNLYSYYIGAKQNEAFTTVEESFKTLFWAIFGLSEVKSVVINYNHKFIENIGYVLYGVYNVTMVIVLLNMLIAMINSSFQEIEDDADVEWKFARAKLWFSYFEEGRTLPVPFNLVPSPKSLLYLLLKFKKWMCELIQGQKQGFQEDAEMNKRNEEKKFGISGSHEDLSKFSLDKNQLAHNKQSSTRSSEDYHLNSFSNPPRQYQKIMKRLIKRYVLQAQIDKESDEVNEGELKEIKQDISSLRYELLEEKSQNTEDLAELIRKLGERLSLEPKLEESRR
TRPC6 activator – mouse TRPC6 channel activation; B-score at 10 µM; HEK293-TRPC6 membrane potential dye fluorescence; stronger effect = higher value; Q61143; actives 0.13% (n = 310,000);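 active = B-score of the integrated fluorescence ratio above library mean plus 3 SD, and starting fluorescence ratio within library mean plus 5 SD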;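 note: higher score means more depolarization so channel activation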
TRPC4 sel inh 2 – second selectivity test of TRPC6 inhibitors: effect on mouse TRPC4; shares compounds with TRPC6 inhibitor; inhibition, % at 10 µM; HEK293 TRPC4/MOR, membrane potential dye fluorescence; channel activated by saturating DAMGO dose; actives 42% (n = 920);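 active = compounds whose fluorescence signal differed from control wells by over 3 SD, either direction, in both duplicate plates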
TRPC4 spec – mouse TRPC4 off-target activity of TRPC6 inhibitors; shares compounds with TRPC6 inhibitor; HEK293 TRPC4/mu-opioid, membrane potential fluorescence; activity change, negative = inhibition, % at 10 µM; actives 61% (n = 920);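 active = rise or fall in signal beyond 3 SD of buffer-only wells in both replicate plates, either sign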;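 note: integrated kinetic ratio of fluorescence range over baseline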
HEK293 MPD ctr 2-1 – second counter-screen for TRPC6 inhibitors: parental HEK293 cells | parental HEK293 membrane potential dye fluorescence; maximal acetylcholine challenge after compound addition | shares compounds with TRPC6 inhibitor | signal change vs control, % at 10 µM | AID 2779 | actives 31% (n = 920);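 active = membrane potential signal moving either way by over 3 SD of the maximum-effect control, in both duplicate plates, meaning non-specific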
HEK293 MPD ctr-1 – checks TRPC6 inhibitor effects in parental HEK293 cells. shares compounds with TRPC6 inhibitor. parental HEK293 membrane potential dye fluorescence. membrane potential signal change, % at 10 µM. actives 60% (n = 920);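 active = membrane potential signal shifting up or down by more than 3 SD of buffer-only wells, on both duplicate plates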
HEK293 MPD ctr-2 – checks TRPC6 modulator effects in parental HEK293 cells | shares compounds with TRPC6 inhibitor | membrane potential dye fluorescence | membrane potential signal change, % at 10 µM | actives 51% (n = 2,400) | AID 488924;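 active = membrane potential signal moves up or down beyond 5 SD from buffer-only wells, on both duplicate plates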
HEK293 MPD ctr 2-2 – second check of TRPC6 modulator effects in parental HEK293 cells | shares compounds with TRPC6 inhibitor | membrane potential dye fluorescence; after compound, maximal acetylcholine stimulation | inhibition, % at 10 µM | actives 14% (n = 2,400);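 active = membrane potential signal drops by more than 5 SD from the mean control signal, in both duplicate plates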
TRPC4 ctr mod – tests whether TRPC6 modulators also affect mouse TRPC4; HEK293 TRPC4/mu-opioid, membrane potential fluorescence; percent change from control (negative = decrease, positive = increase), % at 10 µM; shares compounds with TRPC6 inhibitor; actives 69% (n = 2,400);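 active = membrane potential signal moved up or down beyond 5 SD of buffer control wells, in both duplicate plates, actives on both sides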
TRPC4/MOR inh 2 – mouse TRPC4 off-target activity of TRPC6 modulators, second screen. shares compounds with TRPC6 inhibitor. HEK293 TRPC4/mu-opioid, membrane potential dye fluorescence; stimulated with maximal-effect DAMGO. inhibition, % at 10 µM. actives 55% (n = 2,400). AID 488928;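 active = drop in membrane potential signal beyond 5 SD of the control wells in both duplicate plates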;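 note: TRPC4 counter screen for TRPC6 hits run under conditions tuned for TRPC6 not TRPC4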
TRPC6 inh conf – mouse TRPC6 inhibitor confirmation; shares compounds with TRPC6 inhibitor; HEK293-TRPC6, membrane potential dye, ACh-evoked depolarization; inhibition, % at 10 µM; actives 43% (n = 3,300); AID 488960;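 active = fluorescence ratio falls more than 5 SD below the full-stimulation control mean, in both duplicate runs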;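 note: integrated fluorescence ratio of peak minus minimum over baseline after agonist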
TRPC6 act confirm – confirmation of mouse TRPC6 activators; HEK293-TRPC6 membrane potential dye fluorescence, FDSS; shares compounds with TRPC6 inhibitor; activation, % at 10 µM; actives 11% (n = 2,800);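 active = ratio signal rise beyond 5 SD above unstimulated control wells' mean, seen in both duplicate runs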
Hits are given with their value; . = inactive; / = no result shown. In the library only some 2.3% were active in any assay of this set; here they are far more common.

SMILES	TRPC4 block	TRPC4 potent	TRPC4 agonist	TRPC6 inhibitor	TRPC6 activator	HEK293 MPD ctr-2	HEK293 MPD ctr 2-2	TRPC4 ctr mod	TRPC4/MOR inh 2	TRPC6 inh conf	TRPC6 act confirm	others
CN(CC(=O)NCC(c1ccco1)N1CCCCC1)S(=O)(=O)c1ccc(Cl)cc1 (centres undefined)	.	.	.	.	.	/	/	/	/	/	/
CCCSc1nnc(NC(=O)c2sc3nc(-c4cccs4)ccc3c2N)s1	.	.	.	.	.	/	/	/	/	/	/
COc1ccccc1N1CC=C(c2cccc([N+](=O)[O-])c2)NC1=O	.	.	.	.	.	/	/	/	/	/	/
O=C/C=C/c1c(-c2ccccc2)cc2oc3ccccc3cc1-2	.	.	.	-9.3	.	/	/	/	/	.	.	TRPC4 sel inh 2=.;TRPC4 spec=.;HEK293 MPD ctr 2-1=.;HEK293 MPD ctr-1=.
O=S(=O)(Nc1ncccn1)c1ccc(NC(=S)Nc2cccc(Cl)c2)cc1	.	.	.	.	.	/	/	/	/	/	/
COc1ccccc1C(=O)NC(=O)COC(=O)c1ccc([N+](=O)[O-])cc1Cl	.	.	.	.	.	/	/	/	/	/	/
Cc1ccc(C(C)C)c(OCC(=O)NC2CCN(C)CC2)c1	.	.	.	.	.	/	/	/	/	/	/
COc1ccccc1C(CNC(=O)C(C)(C)Oc1ccc(Cl)cc1)N1CCCC1 (centres undefined)	.	.	.	-5.7	.	194%	.	33%	42%	52%	/
COC(=O)c1cc2ccsc2n1Cc1cc(=O)n2ccccc2n1	.	.	.	-5.8	.	.	.	8.5%	.	56%	.
Cc1sc(NC(=O)c2sc3nc4c(C)cccc4cc3c2N)c(C#N)c1C	.	.	.	.	13	.	.	13%	.	.	.
CCOC(=O)CSc1nc2sc3c(c2c(=O)n1C1CCCCC1)CCN(C)C3	.	.	.	-5.59	.	.	.	8.0%	45.5%	.	.
Cc1ccc(C(=O)N(CCCN(C)C)c2nc3ccc(Cl)cc3s2)cc1C	.	.	.	.	.	/	/	/	/	/	/
C=CC#CC[N+]1(CC#Cc2ccccc2)CCOCC1	.	.	.	.	.	/	/	/	/	/	/
CN(C(=O)c1cc(S(=O)(=O)N2CCOCC2)cs1)c1ccccc1	.	.	.	.	.	/	/	/	/	/	/
COC(=O)CSc1nc2cc(OC)ccc2n1C	.	.	.	.	.	/	/	/	/	/	/
COc1ccc(C(CNC(=O)c2ccc(Cl)c(NC(=O)c3cccs3)c2)N2CCCC2)cc1 (centres undefined)	.	.	.	-6	.	106%	.	.	64%	42%	/
CN(C)C(CNC(=O)c1cccc(NS(=O)(=O)c2ccc(Br)cc2)c1)c1ccco1 (centres undefined)	.	.	.	-5.7	.	.	.	9.5%	.	.	.
O=C(NCCCn1ccnc1)C1c2ccccc2Oc2ccccc21	.	.	.	-6	.	.	.	32%	.	.	.
Cc1cccc(C)c1NC(=O)c1cccnc1	.	.	.	-6.3	.	.	.	.	.	.	.
O=C(NCc1c(Cl)cccc1Oc1ccccc1)c1ccccc1	.	.	.	.	.	/	/	/	/	/	/
Cc1ccn(CC(=O)NC2CCCN(Cc3ccc(CC(C)C)cc3)C2)n1 (centres undefined)	.	.	145	-5.8	.	112%	.	38%	.	.	/
O=c1c2ccccc2oc2ccc(NCCCN3CCOCC3)cc12	.	.	.	.	.	/	/	/	/	/	/
CC(C)N(c1ccccc1)c1ccc(NC(=S)NCCN(C)C)cc1	.	.	.	-6.6	.	.	.	.	40%	46%	.
CC(C)(C)[C@H]1C=C(C(=O)Nc2ccccc2)O[C@@H](OCc2ccc(CO)cc2)C1	.	.	.	.	.	/	/	/	/	/	/
COC(=O)CSc1cccc2c1C(=O)CC2c1ccccc1 (centres undefined)	.	.	.	-7.7	.	/	/	/	/	.	/	TRPC4 sel inh 2=.;TRPC4 spec=1.9%;HEK293 MPD ctr 2-1=.;HEK293 MPD ctr-1=3.3%
SMILES	TRPC4 block	TRPC4 potent	TRPC4 agonist	TRPC6 inhibitor	TRPC6 activator	HEK293 MPD ctr-2	HEK293 MPD ctr 2-2	TRPC4 ctr mod	TRPC4/MOR inh 2	TRPC6 inh conf	TRPC6 act confirm	others
CCN1CCc2c(C#N)c(NCc3ccccc3)nc(N(CC)CC)c2C1	.	.	.	-7.2	.	/	/	/	/	.	.	TRPC4 sel inh 2=66%;TRPC4 spec=-10%;HEK293 MPD ctr 2-1=.;HEK293 MPD ctr-1=.
CCOc1ccc(Nc2nc(N)c3ccccc3n2)cc1	.	.	.	.	.	/	/	/	/	/	/
COc1cc(/C=C/C(=O)OCC(=O)Nc2c(C)n(C)n(-c3ccccc3)c2=O)ccc1O	.	.	.	.	.	/	/	/	/	/	/
Cn1ccnc1COc1ccc(C=O)cc1	.	.	.	.	.	/	/	/	/	/	/
Cc1c(C)n(C)c2ccc(C(=O)NCCCN3CCN(c4ccccc4F)CC3)cc12	.	.	.	-7.3	.	.	.	.	67%	42%	.
CN1CCN(C(=O)CCN2C(=O)c3ccccc3C2=O)CC1	.	.	.	.	.	/	/	/	/	/	/
CCN(Cc1ccccc1)C(=O)c1nn(-c2ccc(OC)cc2)c(=O)c2c1c1ccccc1n2C	.	.	.	.	.	/	/	/	/	/	/
CC(C)C(=O)Nc1cccc(C(=O)Nc2ccc(S(=O)(=O)N3CCOCC3)cc2)c1	.	.	.	.	.	/	/	/	/	/	/
CN(C)S(=O)(=O)N1CCN(C(=O)c2ccccc2Cl)CC1	.	.	.	-5	.	.	.	.	.	.	.

Assay outcomes from PubChem BioAssay.
